How the values were obtained:
[1] = Cytotoxicity against mouse L5178 cells expressing human ABCB1 after 48 hrs by MTT assay; assay type: functional, cell-based; conditions: L5178, 48 h
Procedure, shortened: (§1)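 Parental mouse lymphoma L5178 and the MDR line made by pHa MDR1/A retrovirus transfection, selected with 60 µg/L colchicine. Grown in McCoy's 5A with horse serum at 37°C, 5% CO2. 5 x 10^4 cells/well, serial compound dilutions, 48 h. MTT added to 0.5 mg/mL final for 4 h, then 10% SDS in 0.01 M HCl overnight, OD read at 540 and 630 nm. IC50 taken as median cytotoxic activity (Dm) from control lanes of checkerboard plates, n=2.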

ABCB1 (P-glycoprotein) [2] = target: T1, ABCB1 (P-glycoprotein) (Homo sapiens, UniProt P08183); assay: Inhibition of human ABCB1 expressed in mouse L5178 cells assessed as increase in rhodamine-123 accumulation at 20 uM after 10 mins by flow cytometric analysis relative to control; assay type: cell-based; conditions: mouse L5178 cells expressing human ABCB1, probe rhodamine-123
Procedure, shortened: (§2)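 Cells at 2 × 10^6/mL were preincubated 10 min with compound. Rhodamine 123 then added to 5.2 µM final, 20 min at 37 °C. Cells washed twice in PBS, resuspended and read by flow cytometry. Percent inhibition was scaled between MDR-cell accumulation (0%) and parental L5178 accumulation (100%). Controls: 100 nM tariquidar (positive) and 2% DMSO (negative).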

[3] = Cytotoxicity against mouse L5178 cells after 48 hrs by MTT assay; assay type: functional, cell-based; conditions: L5178, 48 h; procedure, shortened: as §1
ABCB1 (P-glycoprotein) [4] = target: T1, ABCB1 (P-glycoprotein); assay: Inhibition of human ABCB1 expressed in mouse L5178 cells assessed as increase in rhodamine-123 accumulation at 2 uM after 10 mins by flow cytometric analysis relative to control; assay type: cell-based; conditions: mouse L5178 cells expressing human ABCB1, probe rhodamine-123; procedure, shortened: as §2
[5] = Synergistic cytotoxicity against mouse L5178 cells expressing human ABCB1 assessed as combination index at ED90 using 15:1 test compound to doxorubicin ratio after 48 hrs by MTT-based checkerboard microplate method; assay type: functional
Procedure, shortened: (§3)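 Checkerboard microplate combinations of compound with doxorubicin at constant molar ratios. 5 × 10^4 cells/well in McCoy's 5A, 48 h at 37°C, 5% CO2. MTT added to 0.5 mg/mL final for 4 h, SDS/HCl overnight, OD read at 540 and 630 nm. Combination indices derived per ratio for 50%, 75% and 90% growth inhibition by median-effect analysis.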

[6] = Synergistic cytotoxicity against mouse L5178 cells assessed as combination index at ED75 using 600:1 test compound to doxorubicin ratio after 48 hrs by MTT-based checkerboard microplate method; assay type: functional; procedure, shortened: as §3
[7] = Synergistic cytotoxicity against mouse L5178 cells assessed as combination index at ED50 using 600:1 test compound to doxorubicin ratio after 48 hrs by MTT-based checkerboard microplate method; assay type: functional; procedure, shortened: as §3
[8] = Synergistic cytotoxicity against mouse L5178 cells assessed as combination index at ED50 using 150:1 test compound to doxorubicin ratio after 48 hrs by MTT-based checkerboard microplate method; assay type: functional; procedure, shortened: as §3
[9] = Synergistic cytotoxicity against mouse L5178 cells assessed as combination index at ED90 using 150:1 test compound to doxorubicin ratio after 48 hrs by MTT-based checkerboard microplate method; assay type: functional; procedure, shortened: as §3
[10] = Synergistic cytotoxicity against mouse L5178 cells expressing human ABCB1 assessed as combination index at ED75 using 30:1 test compound to doxorubicin ratio after 48 hrs by MTT-based checkerboard microplate method; assay type: functional; procedure, shortened: as §3
[11] = Synergistic cytotoxicity against mouse L5178 cells expressing human ABCB1 assessed as combination index at ED50 using 30:1 test compound to doxorubicin ratio after 48 hrs by MTT-based checkerboard microplate method; assay type: functional; procedure, shortened: as §3
[12] = Synergistic cytotoxicity against mouse L5178 cells assessed as combination index at ED90 using 37.5:1 test compound to doxorubicin ratio after 48 hrs by MTT-based checkerboard microplate method; assay type: functional; procedure, shortened: as §3
[13] = Synergistic cytotoxicity against mouse L5178 cells expressing human ABCB1 assessed as combination index at ED90 using 60:1 test compound to doxorubicin ratio after 48 hrs by MTT-based checkerboard microplate method; assay type: functional; procedure, shortened: as §3
[14] = Synergistic cytotoxicity against mouse L5178 cells expressing human ABCB1 assessed as combination index at ED90 using 7.5:1 test compound to doxorubicin ratio after 48 hrs by MTT-based checkerboard microplate method; assay type: functional; procedure, shortened: as §3
[15] = Synergistic cytotoxicity against mouse L5178 cells expressing human ABCB1 assessed as combination index at ED75 using 60:1 test compound to doxorubicin ratio after 48 hrs by MTT-based checkerboard microplate method; assay type: functional; procedure, shortened: as §3
[16] = Synergistic cytotoxicity against mouse L5178 cells assessed as combination index at ED90 using 600:1 test compound to doxorubicin ratio after 48 hrs by MTT-based checkerboard microplate method; assay type: functional; procedure, shortened: as §3
[17] = Synergistic cytotoxicity against mouse L5178 cells assessed as combination index at ED75 using 37.5:1 test compound to doxorubicin ratio after 48 hrs by MTT-based checkerboard microplate method; assay type: functional; procedure, shortened: as §3
MCF7 = assay: Antiproliferative activity against human MCF7 cells after 72 hrs by MTT assay; assay type: functional, cell-based; conditions: MCF7, 72 h
Procedure, shortened: (§4)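 Cells grown in MEM with 10% FCS, 1% non-essential amino acids and 1% penicillin-streptomycin. Seeded at 5000 cells/well, exposed to 0.1–30.0 µM compound for 72 h. MTT (5 mg/ml solution) was then added for 4 h, formazan dissolved in DMSO, and absorbance read at 545 nm. Cisplatin served as positive control. IC50 came from sigmoidal dose–response fits (log inhibitor vs normalized response, variable slope).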

[18] = Synergistic cytotoxicity against mouse L5178 cells assessed as combination index at ED75 using 75:1 test compound to doxorubicin ratio after 48 hrs by MTT-based checkerboard microplate method; assay type: functional; procedure, shortened: as §3
[19] = Synergistic cytotoxicity against mouse L5178 cells expressing human ABCB1 assessed as combination index at ED75 using 7.5:1 test compound to doxorubicin ratio after 48 hrs by MTT-based checkerboard microplate method; assay type: functional; procedure, shortened: as §3
SiHa = assay: Antiproliferative activity against human SiHa cells after 72 hrs by MTT assay; assay type: functional, cell-based; procedure, shortened: as §4
[20] = Synergistic cytotoxicity against mouse L5178 cells expressing human ABCB1 assessed as combination index at ED50 using 7.5:1 test compound to doxorubicin ratio after 48 hrs by MTT-based checkerboard microplate method; assay type: functional; procedure, shortened: as §3
[21] = Synergistic cytotoxicity against mouse L5178 cells assessed as combination index at ED75 using 150:1 test compound to doxorubicin ratio after 48 hrs by MTT-based checkerboard microplate method; assay type: functional; procedure, shortened: as §3
[22] = Synergistic cytotoxicity against mouse L5178 cells assessed as combination index at ED75 using 300:1 test compound to doxorubicin ratio after 48 hrs by MTT-based checkerboard microplate method; assay type: functional; procedure, shortened: as §3
[23] = Synergistic cytotoxicity against mouse L5178 cells expressing human ABCB1 assessed as combination index at ED50 using 60:1 test compound to doxorubicin ratio after 48 hrs by MTT-based checkerboard microplate method; assay type: functional; procedure, shortened: as §3
[24] = Synergistic cytotoxicity against mouse L5178 cells expressing human ABCB1 assessed as combination index at ED50 using 15:1 test compound to doxorubicin ratio after 48 hrs by MTT-based checkerboard microplate method; assay type: functional; procedure, shortened: as §3
[25] = Synergistic cytotoxicity against mouse L5178 cells assessed as combination index at ED50 using 37.5:1 test compound to doxorubicin ratio after 48 hrs by MTT-based checkerboard microplate method; assay type: functional; procedure, shortened: as §3
MDA-MB-231 = assay: Antiproliferative activity against human MDA-MB-231 cells after 72 hrs by MTT assay; assay type: functional, cell-based; conditions: MDA-MB-231, 72 h; procedure, shortened: as §4
HeLa = assay: Antiproliferative activity against human HeLa cells after 72 hrs by MTT assay; assay type: functional, cell-based; procedure, shortened: as §4
[26] = Synergistic cytotoxicity against mouse L5178 cells expressing human ABCB1 assessed as combination index at ED90 using 30:1 test compound to doxorubicin ratio after 48 hrs by MTT-based checkerboard microplate method; assay type: functional; procedure, shortened: as §3
[27] = Synergistic cytotoxicity against mouse L5178 cells assessed as combination index at ED90 using 75:1 test compound to doxorubicin ratio after 48 hrs by MTT-based checkerboard microplate method; assay type: functional; procedure, shortened: as §3
[28] = Synergistic cytotoxicity against mouse L5178 cells expressing human ABCB1 assessed as combination index at ED75 using 15:1 test compound to doxorubicin ratio after 48 hrs by MTT-based checkerboard microplate method; assay type: functional; procedure, shortened: as §3
[29] = Synergistic cytotoxicity against mouse L5178 cells assessed as combination index at ED50 using 300:1 test compound to doxorubicin ratio after 48 hrs by MTT-based checkerboard microplate method; assay type: functional; procedure, shortened: as §3
[30] = Synergistic cytotoxicity against mouse L5178 cells assessed as combination index at ED90 using 300:1 test compound to doxorubicin ratio after 48 hrs by MTT-based checkerboard microplate method; assay type: functional; procedure, shortened: as §3
[31] = Synergistic cytotoxicity against mouse L5178 cells assessed as combination index at ED50 using 75:1 test compound to doxorubicin ratio after 48 hrs by MTT-based checkerboard microplate method; assay type: functional; procedure, shortened: as §3

T1 sequence (P08183 whole entry): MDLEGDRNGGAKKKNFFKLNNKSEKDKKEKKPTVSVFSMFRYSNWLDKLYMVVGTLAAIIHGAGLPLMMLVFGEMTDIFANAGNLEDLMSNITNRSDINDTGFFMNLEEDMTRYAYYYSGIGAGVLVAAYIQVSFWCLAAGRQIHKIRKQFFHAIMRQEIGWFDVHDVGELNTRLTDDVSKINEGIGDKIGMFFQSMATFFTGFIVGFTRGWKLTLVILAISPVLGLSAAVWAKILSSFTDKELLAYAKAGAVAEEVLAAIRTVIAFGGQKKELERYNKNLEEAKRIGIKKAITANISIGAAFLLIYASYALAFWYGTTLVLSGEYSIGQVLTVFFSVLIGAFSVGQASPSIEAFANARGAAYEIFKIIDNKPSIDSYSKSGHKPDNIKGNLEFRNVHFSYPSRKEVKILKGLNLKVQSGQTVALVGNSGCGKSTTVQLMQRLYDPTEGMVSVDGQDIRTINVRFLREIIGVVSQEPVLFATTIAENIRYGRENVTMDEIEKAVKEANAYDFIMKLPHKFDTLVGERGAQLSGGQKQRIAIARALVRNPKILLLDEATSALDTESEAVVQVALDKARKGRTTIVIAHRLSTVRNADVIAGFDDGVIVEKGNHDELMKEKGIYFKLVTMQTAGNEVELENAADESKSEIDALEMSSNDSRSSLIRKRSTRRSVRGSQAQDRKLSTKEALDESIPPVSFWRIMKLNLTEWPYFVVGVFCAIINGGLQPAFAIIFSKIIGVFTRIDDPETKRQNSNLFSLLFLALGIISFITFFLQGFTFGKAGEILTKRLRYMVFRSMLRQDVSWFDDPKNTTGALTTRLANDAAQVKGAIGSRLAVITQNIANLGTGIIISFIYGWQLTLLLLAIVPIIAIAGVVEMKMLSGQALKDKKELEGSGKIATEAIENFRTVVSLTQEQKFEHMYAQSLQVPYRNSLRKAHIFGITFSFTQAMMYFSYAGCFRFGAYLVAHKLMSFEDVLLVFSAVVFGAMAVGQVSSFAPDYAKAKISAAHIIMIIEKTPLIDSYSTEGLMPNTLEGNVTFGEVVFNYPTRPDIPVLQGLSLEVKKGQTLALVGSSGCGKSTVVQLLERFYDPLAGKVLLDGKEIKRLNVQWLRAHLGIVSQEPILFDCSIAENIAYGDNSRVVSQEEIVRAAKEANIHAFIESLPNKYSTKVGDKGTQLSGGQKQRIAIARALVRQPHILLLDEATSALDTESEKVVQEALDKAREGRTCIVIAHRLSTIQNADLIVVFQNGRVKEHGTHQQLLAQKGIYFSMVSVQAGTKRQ

inhibition at 10 min, 20 µM (ABCB1 (P-glycoprotein) [2]) [%] | inhibition at 10 min, 2 µM (ABCB1 (P-glycoprotein) [4]) [%] | Structure (SMILES) | IC50 [1] [µM] | IC50 [3] [µM] | CI [5] | CI [6] | CI [7] | CI [8] | CI [9] | CI [10] | CI [11] | CI [13] | CI [15] | CI [16] | CI [21] | CI [22] | CI [23] | CI [24] | CI [26] | CI [28] | further results
20.9 | 2.54 | CC(C)(O)CC[C@H]1OC(C)(C)O[C@]1(C)[C@H]1CC[C@@]2(O)C3=CC(=O)[C@@H]4C[C@H]5OC(C)(C)O[C@H]5C[C@]4(C)[C@H]3CC[C@]12C | 97.7 | 110 |  |  |  |  |  |  |  |  |  |  |  |  |  |  |  |  | 
25.1 | 2.25 | CO/N=C1\C=C2[C@H](CC[C@]3(C)[C@@H]([C@@]4(C)OC(C)(C)O[C@@H]4CCC(C)(C)O)CC[C@@]23O)[C@@]2(C)C[C@@H]3OC(C)(C)O[C@@H]3C[C@@H]12 | 55.1 | 40.9 | 0.16 | 0.9 | 0.93 | 1.06 | 0.62 | 0.21 | 0.19 | 0.52 | 0.39 | 0.91 | 0.79 | 0.8 | 0.29 | 0.17 | 0.24 | 0.16 | CI [12]: 1.13; CI [14]: 0.16; CI [17]: 1.14; IC50 (MCF7): > 30 µM; CI [18]: 1.06; CI [19]: 0.17; IC50 (SiHa): > 30 µM; CI [20]: 0.19; CI [25]: 1.19; IC50 (MDA-MB-231): > 30 µM; IC50 (HeLa): > 30 µM; CI [27]: 1.19; CI [29]: 0.82; CI [30]: 0.83; CI [31]: 0.99
81.1 | 7.15 | CC(C)(O)CC[C@H]1OC(C)(C)O[C@]1(C)[C@H]1CC=C2C3=C/C(=N/O)[C@@H]4C[C@H]5OC(C)(C)O[C@H]5C[C@]4(C)[C@H]3CC[C@@]21C | 28.4 | 34.2 | 0.27 | 0.94 | 1.01 | 0.98 | 0.61 | 0.25 | 0.32 | 0.28 | 0.34 | 0.91 | 0.76 | 1.17 | 0.42 | 0.98 | 0.2 | 0.25 | CI [29]: 1.14; CI [30]: 1.25
89.4 | 21 | C=CCO/N=C1\C=C2[C@H](CC[C@]3(C)[C@@H]([C@@]4(C)OC(C)(C)O[C@@H]4CCC(C)(C)O)CC[C@@]23O)[C@@]2(C)C[C@@H]3OC(C)(C)O[C@@H]3C[C@@H]12 | 51.9 | 31.5 | 0.13 | 1.08 | 1.19 | 1.03 | 0.69 | 0.18 | 0.17 | 0.31 | 0.26 | 1.05 | 0.81 | 1.12 | 0.24 | 0.17 | 0.21 | 0.13 | CI [12]: 0.89; CI [17]: 1.28; IC50 (MCF7): 13.6 µM; CI [18]: 1.27; IC50 (SiHa): 25.5 µM; CI [25]: 1.95; IC50 (MDA-MB-231): 21.4 µM; IC50 (HeLa): 15.6 µM; CI [27]: 1.27; CI [29]: 1.22; CI [30]: 1.11; CI [31]: 1.35
 |  | COc1cccc2c1C(=O)c1c(O)c3c(c(O)c1C2=O)C[C@@](O)(C(=O)CO)C[C@@H]3O[C@H]1C[C@H](N)[C@H](O)[C@H](C)O1 [DOXORUBICIN] | 4.49 | 0.08 |  |  |  |  |  |  |  |  |  |  |  |  |  |  |  |  | 
83 | 10.6 | CC(C)(O)CC[C@H]1OC(C)(C)O[C@]1(C)[C@H]1CC=C2C3=C/C(=N\O)[C@@H]4C[C@H]5OC(C)(C)O[C@H]5C[C@]4(C)[C@H]3CC[C@@]21C | 24.6 | 20.9 | 0.12 | 1.11 | 1.1 | 0.8 | 0.78 | 0.19 | 0.25 | 0.27 | 0.29 | 1.13 | 0.79 | 1.11 | 0.34 | 0.26 | 0.16 | 0.16 | CI [29]: 1.18; CI [30]: 1.04

From ChEMBL document CHEMBL4145462, “Nitrogen-containing ecdysteroid derivatives vs. multi-drug resistance in cancer: Preparation and antitumor activity of oximes, oxime ethers and a lactam” (Eur J Med Chem, 2018)
